Experimental findings from the array DNA melting data of Ke et al. (doi:10.1101/2024.01.08.574731) are described below.

Data set [1] is described as follows: melting temperature; fluorescence melt of hairpins on a sequencing array, two-state fit, raised by 9.35 °C to match UV melts. The conditions noted are these: sodium 0.088 M. The procedure, abridged:
(§1)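 Folding enthalpy and melting temperature were estimated with bootstrapped two-state fits and combined across four replicates by inverse-variance weighting, with fitted temperatures raised by 9.35 °C to match UV melts. The data were Cy3 fluorescence of library hairpins, with annealed Cy3 and quencher oligos, on a sequenced MiSeq flow cell in 50 mM Na-HEPES pH 8.0, 25 mM NaCl, imaged in 2.5 °C steps up to 60 °C and normalised to pre-quench Cy3 and control constructs.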

A short description of data set [2]: folding enthalpy; higher = less favourable; fluorescence melt of hairpins on a sequencing array, two-state fit. Particulars: sodium 0.088 M. The procedure, abridged: as §1

For the sequence GATCGCTGGAGCGATC ((((((....)))))), the Tm in data set [1] was 68.5 °C. Moreover, the folding enthalpy in data set [2] was -37.8 kcal/mol.
For GATCGCTGTCGCGATC ((((((....)))))), the Tm in data set [1] was 68.4 °C. Besides, the folding enthalpy in data set [2] was -30.2 kcal/mol.
Consider GATCGCTTGCGCGATC ((((((....)))))), for which, in data set [1], the Tm is 67.1 °C. Besides, in data set [2], the folding enthalpy was -30.3 kcal/mol.
For GATCGGAACCCCGATC ((((((....)))))) the same measures were 54.1 °C and -40 kcal/mol.
For GATCGGAAGACCGATC ((((((....)))))) the same measures were 52.8 °C and -29 kcal/mol.
In the case of GATCGGAATTCCGATC ((((((....)))))), in data set [1], the Tm stood at 56.6 °C. Further, the folding enthalpy in data set [2] is -51 kcal/mol.
On to GATCGGACACCGATC ((((((...)))))), for which the Tm in data set [1] is 57.1 °C. The folding enthalpy in data set [2] is -33.4 kcal/mol.
As for GATCGGACTGCCGATC ((((((....)))))), in data set [1], the Tm was found to be 55.5 °C. Further, in data set [2], the folding enthalpy is -42 kcal/mol.
For GATCGGATTCCGATC ((((((...)))))) the same measures were 54.6 °C and -44.6 kcal/mol.
For GATCGGATTTCCGATC ((((((....)))))), the Tm in data set [1] was 57.5 °C. For the same sequence, the folding enthalpy in data set [2] was -36.5 kcal/mol.
As for GATCGGCATCCGATC ((((((...)))))), the Tm in data set [1] was determined as 55.3 °C. For the same sequence, the folding enthalpy in data set [2] was -40.1 kcal/mol.
On to GATCGGCCACCCGATC ((((((....)))))), for which, in data set [1], the Tm amounted to 54.9 °C. In data set [2], the folding enthalpy was -39.9 kcal/mol.
For GATCGGCCCTCCGATC ((((((....)))))) the same measures were 56.7 °C and -39.9 kcal/mol.
For the sequence GATCGGCCTTCCGATC ((((((....)))))), the Tm in data set [1] was determined as 56.1 °C. In addition, in data set [2], the folding enthalpy was -41.3 kcal/mol.
With GATCGGCGCACCGATC ((((((....)))))), the Tm in data set [1] stood at 59.9 °C. The folding enthalpy in data set [2] is -37.4 kcal/mol.
Consider GATCGGCGGACCGATC ((((((....)))))), for which, in data set [1], the Tm amounted to 57.2 °C. Moreover, in data set [2], the folding enthalpy was -38.8 kcal/mol.
As for GATCGGCGGTCCGATC ((((((....)))))), in data set [1], the Tm was determined as 55.5 °C. Besides, the folding enthalpy in data set [2] is -43.3 kcal/mol.
On the same counts, the results for GATCGGCTACCGATC ((((((...)))))) are 56 °C and -33.9 kcal/mol.
GATCGGCTCACCGATC ((((((....)))))): the Tm in data set [1] amounted to 57.4 °C. Besides, the folding enthalpy in data set [2] was -38.8 kcal/mol.
On the same counts, the results for GATCGGCTCCCCGATC ((((((....)))))) are 55.2 °C and -42.1 kcal/mol.
Take GATCGGCTCGCCGATC ((((((....)))))): the Tm in data set [1] was determined as 69.3 °C. Besides, the folding enthalpy in data set [2] was -35.9 kcal/mol.
On to GATCGGCTGACCGATC ((((((....)))))), for which the Tm in data set [1] amounted to 56.2 °C. For the same sequence, the folding enthalpy in data set [2] is -40.4 kcal/mol.
For GATCGGCTGTCCGATC ((((((....)))))) the same measures were 56.3 °C and -39.6 kcal/mol.
For GATCGGCTTCCGATC ((((((...)))))) the same measures were 56.1 °C and -44.9 kcal/mol.
Regarding GATCGGGACTCCGATC ((((((....)))))), in data set [1], the Tm turned out to be 61 °C. The folding enthalpy in data set [2] was -39.7 kcal/mol.
Consider GATCGGGAGACCGATC ((((((....)))))), for which, in data set [1], the Tm is 63.8 °C. Also, the folding enthalpy in data set [2] is -32.6 kcal/mol.
For GATCGGGAGGCCGATC ((((((....)))))) the same measures were 56.2 °C and -46.1 kcal/mol.
On the same counts, the results for GATCGGGAGTCCGATC ((((((....)))))) are 56.5 °C and -39.6 kcal/mol.
On the same counts, the results for GATCGGGCGCCGATC ((((((...)))))) are 55 °C and -46.3 kcal/mol.
Turning to GATCGGGCGTCCGATC ((((((....)))))), the Tm in data set [1] was 58.2 °C. In data set [2], the folding enthalpy is -37.2 kcal/mol.
For GATCGGGGAAACTCGATC (((((.(....).))))) the same measures were 51.2 °C and -33.1 kcal/mol.
On the same counts, the results for GATCGGGGACCGATC ((((((...)))))) are 66.8 °C and -37.2 kcal/mol.
For GATCGGGGATCCGATC ((((((....)))))) the same measures were 62.8 °C and -40.7 kcal/mol.
Take GATCGGGGCCCGATC ((((((...)))))): the Tm in data set [1] came to 60.5 °C. For the same sequence, the folding enthalpy in data set [2] is -41.2 kcal/mol.
On the same counts, the results for GATCGGGGGCCGATC ((((((...)))))) are 54.9 °C and -40.8 kcal/mol.
On the same counts, the results for GATCGGGGTCCGATC ((((((...)))))) are 58.6 °C and -32.1 kcal/mol.
On the same counts, the results for GATCGGGTACCCGATC ((((((....)))))) are 64.9 °C and -47.6 kcal/mol.
Regarding GATCGGGTATCCGATC ((((((....)))))), the Tm in data set [1] turned out to be 65.4 °C. In addition, in data set [2], the folding enthalpy was -37.6 kcal/mol.
